# Screening results deposited in PubChem BioAssay by Sanford-Burnham Center for Chemical Genomics.
# Most compounds without a hit are left out; they make up all but 2.4% or so of the library.
# STEP block – STEP (human) phosphatase inhibition. P54829. recombinant STEP, OMFP fluorogenic substrate, fluorescence. inhibition, % at 20 µM. actives 0.25% (n = 360,000). AID 588621;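 active means inhibition at 20 µM, scaled per plate between control wells, above about 37%, limit read from the data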
#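 Measure: Control-normalized % inhibition with plate pattern correction | Test system: STEP phosphatase, cell-free reaction | Medium: pH 6.0 Bis-Tris with DTT and Tween 20 | Technique: Fluorescence, 480/540 nm | Times: Reaction 20 min, ambient temperature | Doses: Single compound dose of 20 µM, 1% DMSO final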
# SUMO1 PPI mod – modulators of human SUMO1-mediated protein-protein interactions | inhibition, % at 20 µM | AID 602429 | actives 0.33% (n = 360,000) | P63165 | SUMO1 binding to a labelled peptide, TR-FRET, 1 h; in the data active means inhibition above about 37%
# Target sequence (P63165 whole entry, looked up): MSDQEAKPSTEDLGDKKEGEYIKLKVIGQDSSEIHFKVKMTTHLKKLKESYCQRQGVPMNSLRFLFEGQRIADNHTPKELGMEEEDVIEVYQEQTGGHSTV
# Scp1 inh – blocks human Scp-1 phosphatase activity. Q9GZU7. Recombinant Scp1, phosphopeptide, malachite green phosphate absorbance. inhibition, % at 20 µM. actives 0.88% (n = 340,000). AID 493091;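 active means inhibition above about 50% at 20 µM, limit read from the data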
# Target sequence (Q9GZU7 76-261 limits assumed): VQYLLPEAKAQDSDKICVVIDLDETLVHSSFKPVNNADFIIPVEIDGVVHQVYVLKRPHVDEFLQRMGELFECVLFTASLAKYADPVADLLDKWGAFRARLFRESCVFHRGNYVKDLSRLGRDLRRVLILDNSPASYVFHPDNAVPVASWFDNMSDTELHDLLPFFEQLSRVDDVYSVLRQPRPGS
#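 Material – SCP-1 phosphatase catalytic domain, residues 76-261 · Buffer or medium – Acidic Tris acetate buffer with magnesium and detergent · Also added – Phospho 17-mer peptide substrate · Compound – single 20 µM dose, 1% DMSO · Times – 45 min room-temperature reaction, 5 min colour, 30 min stabiliser · Technique – Phosphate-binding colour reagent, absorbance read at 630 nm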
# LMPTP block – blocks human LMPTP phosphatase | P24666 | recombinant LMPTP-A, OMFP fluorogenic substrate, fluorescence intensity | inhibition, % at 20 µM | actives 0.22% (n = 360,000) | AID 651560;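 active means compounds that cut the enzyme signal by at least half of the control window in the single-dose screen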
# Target sequence (P24666 whole entry, looked up): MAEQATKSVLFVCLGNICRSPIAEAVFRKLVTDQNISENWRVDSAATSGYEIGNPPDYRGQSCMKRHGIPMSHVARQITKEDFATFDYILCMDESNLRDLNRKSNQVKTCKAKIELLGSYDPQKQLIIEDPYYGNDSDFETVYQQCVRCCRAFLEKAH
#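 Test system – LMPTP-A enzyme · Amount – LMPTP-A at 0.625 nM final in the reaction · Buffer or medium – Bis-Tris pH 6.0, DTT, detergent · Reagent – OMFP 400 µM · Doses – single 20 µM dose · Schedule – reaction 50 min, room temperature, dark · Detection – fluorescence intensity of OMFP turnover product · Evaluation – percent inhibition versus substrate-only and uninhibited controls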
# NadD inh – blocks S. aureus nicotinate mononucleotide adenylyltransferase; purified NadD enzyme, colorimetric absorbance read-out; inhibition, % at 20 µM; actives 0.78% (n = 360,000); AID 602399; in the data active means inhibition above about 26%
# DNMT1 inh – inhibitors of human DNMT1. P26358. DNMT1 molecular beacon, Hinp1I cleavage, fluorescence. inhibition (reported as % activation of signal), % at 10 µM. actives 0.83% (n = 360,000). AID 588458; in the data active means inhibition above about 50%
# Scp1 confirm – confirmation of human Scp-1 phosphatase inhibitors | shares compounds with Scp1 inh | recombinant SCP-1 catalytic domain, phosphate release, malachite green absorbance | inhibition, % at 20 µM | actives 61% (n = 2,500) | AID 540281
# Scp-1 MG ctr – interferes with malachite green readout, flagging false Scp-1 hits | apparent inhibition (interference), % at 20 µM | Colorimetric interference counterscreen, malachite green absorbance 630 nm | AID 540313 | 2,500 tested, under 10 active | shares compounds with Scp1 inh;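 further: compounds added after enzyme reaction finished so only phosphate colour detection is probed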
# Scp-1 Tm shift – binds human Scp-1, shifting its melting temperature | Recombinant SCP1, Sypro Orange thermal shift Tm | shares compounds with Scp1 inh | actives 25% (n = 1,500) | thermal shift relative to vanadate control, % at 40 µM;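 active means substances whose mean melting-temperature shift, as a percentage of the reference inhibitor's shift, reaches about 5.3%, limit read from the data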
# Numbers stand for hits; . = inactive; / = not tested or not shown.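 How the source made its calls, unless noted: active means inhibition of at least 30% at 20 µM; inactive means the rest.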
SMILES,STEP block,SUMO1 PPI mod,Scp1 inh,LMPTP block,NadD inh,DNMT1 inh,Scp1 confirm,Scp-1 MG ctr,others
CC(C(=O)N1CCN(Cc2ccc3c(c2)OCO3)CC1)c1ccc([N+](=O)[O-])cc1 (stereo not given),.,.,.,.,.,.,/,/,
CCn1c(SCC(=O)Nc2oc(C)c3c(C)n[nH]c(=O)c23)nc2sc(C)c(C)c2c1=O,.,.,66.0,.,.,.,.,.,
Cn1nnnc1SCC1=C(C(=O)O)N2C(=O)C(NC(=O)Cn3nc(C(F)F)cc3C3CC3)C2SC1 (stereo not given),.,.,56,.,.,.,61,.,Scp-1 Tm shift=.
COc1ccc(S(=O)(=O)Nc2ccc3c(c2)C(=O)N([C@H](C)CO)C[C@H](C)[C@@H](CN(C)S(=O)(=O)c2ccc(OC)cc2)O3)cc1,.,.,66,.,.,.,.,.,
O=c1nc2cccc3c2=c(/c1=C(\O)c1ccccc1)c1ccccc1c3=O,.,.,72.3,.,.,.,58.0,.,Scp-1 Tm shift=.
Cc1csc(NC(=O)CSc2nncn2C)n1,.,.,.,.,.,.,/,/,
O=C(/C=C/c1ccccc1[N+](=O)[O-])c1ccccc1Br,.,.,.,.,.,.,/,/,
Cn1c(=O)c2c(ncn2CC(=O)N2CCN(S(=O)(=O)c3ccc(Cl)cc3)CC2)n(C)c1=O,.,.,64,.,.,.,.,.,
CC(=O)N1CCN(C(=O)c2ccc(NS(=O)(=O)c3ccc4[nH]c(=O)[nH]c4c3)cc2)CC1,.,.,.,.,.,.,/,/,
C[C@H](CO)N1C[C@H](C)[C@@H](CN(C)Cc2ccc(Oc3ccccc3)cc2)Oc2c(NS(=O)(=O)c3cn(C)cn3)cccc2C1=O,.,.,50.1,.,.,.,.,.,
CC1(C)CC(N2CCCC2)=CC(=[N+]2CCCC2)C1,.,.,100.0,.,.,.,92.1,.,Scp-1 Tm shift=.
Cc1noc(C)c1C(=O)Nc1nnc(-c2ccccc2)s1,.,.,66.9,.,.,.,.,.,
Cc1c(/C=C2\SC(=O)N(CC(=O)Nc3ccc4c(c3)OCO4)C2=O)c2ccccc2n1C,.,.,.,.,.,.,/,/,
CCOc1ccccc1NC(=O)Cn1cnc2c(nnn2-c2cccc(OC)c2)c1=O,.,.,70.8,.,.,.,58.0,.,Scp-1 Tm shift=.
O=C(NCc1ccccc1)c1cc(C2COCCN2C(=O)CCc2ccccc2)on1 (stereo not given),.,.,/,.,.,.,/,/,
c1cnc(Sc2ccc3nnnn3n2)nc1,.,.,.,.,.,.,/,/,
COc1cc(C(=O)OCC(=O)N2CCOCC2)c([N+](=O)[O-])cc1OC,.,.,.,.,.,.,/,/,
Cc1c(N2C(=O)CSC2c2ccco2)c(=O)n(-c2ccccc2)n1C (stereo not given),.,.,.,.,.,.,/,/,
COc1ccc2c(c1)c(=O)oc1c(C)c(OCc3cc(C(=O)O)oc3C)ccc12,.,.,92.5,.,.,.,94.3,.,Scp-1 Tm shift=.
CC(=O)Oc1ccccc1C(=O)NC(C)CCc1ccccc1 (stereo not given),.,.,.,.,.,.,/,/,
COc1ccc(CCN2CC(C(=O)Nc3cccc(C(C)=O)c3)CC2=O)cc1OC (stereo not given),.,.,.,.,.,.,/,/,
